Source: ChEMBL document CHEMBL4251721, “Imidazole Alkaloids and Their Zinc Complexes from the Calcareous Marine Sponge Leucetta chagosensis” (J Nat Prod, 2018)
Calls of active or inactive are those of the source. The rule behind the calls is not given here.

Legend:
[1] = system: MCF7; test: Induction of apoptosis in human MCF7 cells assessed as viable cells at 10 uM after 24 hrs by Annexin V-FITC/propidium iodide staining based flow cytometry (reference value: 96.6%); assay type: functional; settings: MCF7, 24 h, read-out: Activity
[2] = system: MCF7; test: Induction of apoptosis in human MCF7 cells assessed as early apoptotic cells at 5 uM after 24 hrs by Annexin V-FITC/propidium iodide staining based flow cytometry (reference value: 0.866%); assay type: functional
[3] = system: MCF7; test: Cytotoxicity against human MCF7 cells expressing Oct4-GFP assessed as reduction in cell viability after 72 hrs by CCK-8 assay; assay type: functional, cell-based; settings: MCF7, 72 h
Outline: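 Cells were kept at 37 °C in DMEM with 10% nondialyzed FBS and 2 mM L-glutamine. The Oct4-GFP line is MCF-7 made stem-like by lentiviral Oct4-GFP overexpression. Cells were seeded at 3000/well and grown 24 h, then exposed to six concentrations of compound (DMSO solutions) for 72 h. CCK-8 was added for 2 h at 37 °C and A450 read to give IC50.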

[4] = system: MCF7; test: Induction of apoptosis in human MCF7 cells assessed as viable cells at 5 uM after 24 hrs by Annexin V-FITC/propidium iodide staining based flow cytometry (reference value: 96.6%); assay type: functional; settings: MCF7, 24 h, read-out: Activity
[5] = system: MCF7; test: Induction of apoptosis in human MCF7 cells assessed as late apoptotic cells at 10 uM after 24 hrs by Annexin V-FITC/propidium iodide staining based flow cytometry (reference value: 0.309%); assay type: functional
[6] = system: MCF7; test: Induction of apoptosis in human MCF7 cells assessed as late apoptotic cells after 24 hrs by Annexin V-FITC/propidium iodide staining based flow cytometry; assay type: functional, cell-based
[7] = system: PC-9; test: Cytotoxicity against human PC9 cells assessed as reduction in cell viability after 72 hrs by CCK-8 assay; assay type: functional, cell-based; settings: PC-9, 72 h
[8] = system: MCF7; test: Induction of apoptosis in human MCF7 cells assessed as early apoptotic cells at 10 uM after 24 hrs by Annexin V-FITC/propidium iodide staining based flow cytometry (reference value: 0.866%); assay type: functional
[9] = system: MCF7; test: Induction of apoptosis in human MCF7 cells assessed as late apoptotic cells at 5 uM after 24 hrs by Annexin V-FITC/propidium iodide staining based flow cytometry (reference value: 0.309%); assay type: functional
[10] = system: MCF7; test: Induction of apoptosis in human MCF7 cells assessed as early apoptotic cells after 24 hrs by Annexin V-FITC/propidium iodide staining based flow cytometry; assay type: functional, cell-based
[11] = system: MCF7; test: Induction of apoptosis in human MCF7 cells assessed as necrotic cells at 10 uM after 24 hrs by Annexin V-FITC/propidium iodide staining based flow cytometry (reference value: 2.19%); assay type: functional
[12] = system: A549; test: Cytotoxicity against human A549 cells assessed as reduction in cell viability after 72 hrs by CCK-8 assay; assay type: functional, cell-based; settings: A549, 72 h
[13] = system: MCF7; test: Cytotoxicity against human MCF7 cells assessed as reduction in cell viability after 72 hrs by CCK-8 assay; assay type: functional, cell-based; settings: MCF7, 72 h
Outline: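 Cells were kept at 37 °C in DMEM with 10% nondialyzed FBS and 2 mM L-glutamine. The Oct4-GFP line is MCF-7 made stem-like by lentiviral Oct4-GFP overexpression. Cells were seeded at 3000/well and grown 24 h, then exposed to six concentrations of compound (DMSO solutions) for 72 h.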

[14] = system: MCF7; test: Induction of apoptosis in human MCF7 cells assessed as necrotic cells at 5 uM after 24 hrs by Annexin V-FITC/propidium iodide staining based flow cytometry (reference value: 2.19%); assay type: functional
[15] = system: THP-1; test: Antiinflammatory activity in human THP1 cells assessed as inhibition of LPS-stimulated MCP-1 level in serum at 10 uM preincubated for 2 hrs followed by LPS addition measured after 22 hrs by flow cytometry; assay type: functional, cell-based
[16] = system: THP-1; test: Antiinflammatory activity in human THP1 cells assessed as inhibition of LPS-stimulated IL-6 production by measuring IL-6 level in serum at 10 uM preincubated for 2 hrs followed by LPS addition measured after 22 hrs by flow cytometry (reference value: 6100 +/- 200 pg/ml); assay type: functional
[17] = system: THP-1; test: Antiinflammatory activity in human THP1 cells assessed as inhibition of LPS-stimulated IL-12p70 level in serum at 10 uM preincubated for 2 hrs followed by LPS addition measured after 22 hrs by flow cytometry; assay type: functional, cell-based
[18] = system: THP-1; test: Antiinflammatory activity in human THP1 cells assessed as inhibition of LPS-stimulated TNFalpha production by measuring TNF-alpha level in serum at 10 uM preincubated for 2 hrs followed by LPS addition measured after 22 hrs by flow cytometry (reference value: 9900 +/- 300 pg/ml); assay type: functional
[19] = system: THP-1; test: Antiinflammatory activity in human THP1 cells assessed as inhibition of LPS-stimulated IL-10 level in serum at 10 uM preincubated for 2 hrs followed by LPS addition measured after 22 hrs by flow cytometry; assay type: functional, cell-based

| Structure (SMILES) | IC50 [7] [µM] | IC50 [12] [µM] | IC50 [13] [µM] | inhibition [15] | Activity [16] [pg/mL] | inhibition [17] | Activity [18] [pg/mL] | inhibition [19] | further results |
| --- | --- | --- | --- | --- | --- | --- | --- | --- | --- |
| COc1ccc(Cc2nc(/N=C3\NC(=O)N(C)C3=O)n(C)c2Cc2ccc(OC)c(OC)c2O)cc1 [PYRONAAMIDINE] | 5.6 | 7.8 | 5.2 |  |  |  |  |  | viability at 10 µM [1]: 34.8%; Activity [2]: 10.2%; IC50 [3]: 10 µM; viability at 5 µM [4]: 82%; Activity [5]: 30.1%; Activity [6]: Dose-dependent effect; Activity [8]: 32.3%; Activity [9]: 6.25%; Activity [10]: Dose-dependent effect; Activity [11]: 2.55%; Activity [14]: 1.54% |
| CC(=O)O[C@H]1C(=O)[C@@]2(C)[C@H]([C@H](OC(=O)c3ccccc3)[C@]3(O)C[C@H](OC(=O)[C@H](O)[C@@H](NC(=O)c4ccccc4)c4ccccc4)C(C)=C1C3(C)C)[C@]1(OC(C)=O)CO[C@@H]1C[C@@H]2O [PACLITAXEL] | 0.0027 | 0.0032 |  |  |  |  |  |  |  |
| COc1ccc(C2=C3C(=NC(=N)N3C)C(=O)c3c(OC)ccc(OC)c32)cc1 | > 20 | > 20 | > 20 | inactive | 5400 | inactive | 9700 | inactive |  |
| CN/C(N)=N\C(=O)Nc1nc(Cc2ccc3c(c2)OCO3)cn1C | > 20 | > 20 | > 20 | inactive | 5000 | inactive | 7800 | inactive |  |
| CC(C)=CCC/C(C)=C/Cc1cc(-c2coc3cc(O)ccc3c2=O)ccc1O |  |  |  |  | 2700 |  |  |  |  |
| Nc1cccc2c1C(=O)N(C1CCC(=O)NC1=O)C2=O (configuration not stated) [POMALIDOMIDE] |  |  |  |  |  |  | 7500 |  |  |
| CNC1=N/C(=N/c2nc(Cc3ccc4c(c3)OCO4)cn2C)C(=O)O1 | > 20 | > 20 | > 20 | inactive | 7600 | inactive | 9900 | inactive |  |
